Reference: ChEMBL document CHEMBL4665627 (Eur J Med Chem, 2019)
≈ marks a conversion by molar mass, not a printed value. Calls of active or inactive are those of the source. The calls are words filed in the database; no cut-off is given here.

How the values were obtained:
Saccharomyces cerevisiae = assay: Inhibition of Saccharomyces cerevisiae CGMCC 2.145 chitin synthase at 300 ug/ml using GlcNAc and UDP-GlcNAc as substrate incubated for 60 mins by microplate reader analysis relative to control; settings: dose 300.0 µg/ml
Method in brief: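 Chitin synthase inhibition ratio measured at 300 µg/mL test compound, relative to untreated control.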

[1] = Inhibition of Saccharomyces cerevisiae CGMCC 2.145 chitin synthase using GlcNAc and UDP-GlcNAc as substrate incubated for 60 mins by microplate reader analysis
Method in brief: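 Chitin synthase IC50 determined from concentration–inhibition curves.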

Staphylococcus aureus [2] = assay: Antibacterial activity against Staphylococcus aureus ATCC 29213 assessed as inhibition of bacterial growth after 24 hrs by CLSI protocol based two fold serial dilution method; assay type: functional
Escherichia coli [3] = assay: Antibacterial activity against Escherichia coli assessed as inhibition of bacterial growth after 24 hrs by CLSI protocol based two fold serial dilution method; assay type: functional
Method in brief: (§1)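 Two-fold serial broth dilution in 96-well plates following CLSI; MIC (mM) taken as the lowest concentration giving complete growth inhibition; MIC values from three independent experiments.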

Acinetobacter baumannii = assay: Antibacterial activity against Acinetobacter baumannii assessed as inhibition of bacterial growth after 24 hrs by CLSI protocol based two fold serial dilution method; assay type: functional; method in brief: as §1
Enterococcus faecalis = assay: Antibacterial activity against Enterococcus faecalis assessed as inhibition of bacterial growth after 24 hrs by CLSI protocol based two fold serial dilution method; assay type: functional; method in brief: as §1
Klebsiella pneumoniae [4] = assay: Antibacterial activity against Klebsiella pneumoniae assessed as inhibition of bacterial growth after 24 hrs by CLSI protocol based two fold serial dilution method; assay type: functional; method in brief: as §1
Staphylococcus aureus [5] = assay: Antibacterial activity against Staphylococcus aureus ATCC 25923 assessed as inhibition of bacterial growth after 24 hrs by CLSI protocol based two fold serial dilution method; assay type: functional; method in brief: as §1
Klebsiella pneumoniae [6] = assay: Antibacterial activity against Klebsiella pneumoniae measured every 24 hrs after several passages by serial dilution method; assay type: functional, organism-based
Pseudomonas aeruginosa [7] = assay: Antibacterial activity against Pseudomonas aeruginosa assessed as inhibition of bacterial growth after 24 hrs by CLSI protocol based two fold serial dilution method; assay type: functional; method in brief: as §1
Staphylococcus aureus [8] = assay: Antibacterial activity against Staphylococcus aureus assessed as inhibition of bacterial growth after 24 hrs by CLSI protocol based two fold serial dilution method; assay type: functional; method in brief: as §1
Pseudomonas aeruginosa [9] = assay: Antibacterial activity against Pseudomonas aeruginosa ATCC 27853 assessed as inhibition of bacterial growth after 24 hrs by CLSI protocol based two fold serial dilution method; assay type: functional; method in brief: as §1
Escherichia coli [10] = assay: Antibacterial activity against Escherichia coli ATCC 25922 assessed as inhibition of bacterial growth after 24 hrs by CLSI protocol based two fold serial dilution method; assay type: functional; method in brief: as §1
Staphylococcus aureus [11] = assay: Antibacterial activity against methicillin-resistant Staphylococcus aureus N315 assessed as inhibition of bacterial growth after 24 hrs by CLSI protocol based two fold serial dilution method; assay type: functional
Aspergillus fumigatus = assay: Antifungal activity against Aspergillus fumigatus assessed as inhibition of fungal growth after 24 hrs by CLSI protocol based two fold serial dilution method; assay type: functional; method in brief: as §1
Candida albicans [12] = assay: Antifungal activity against Candida albicans assessed as inhibition of fungal growth after 24 hrs by CLSI protocol based two fold serial dilution method; assay type: functional; method in brief: as §1
Candida albicans [13] = assay: Antifungal activity against Candida albicans ATCC 90023 assessed as inhibition of fungal growth after 24 hrs by CLSI protocol based two fold serial dilution method; assay type: functional; method in brief: as §1
Candida parapsilosis = assay: Antifungal activity against Candida parapsilosis ATCC 22019 assessed as inhibition of fungal growth after 24 hrs by CLSI protocol based two fold serial dilution method; assay type: functional; settings: Lodderomyces parapsilosis; method in brief: as §1
Candida tropicalis = assay: Antifungal activity against Candida tropicalis assessed as inhibition of fungal growth after 24 hrs by CLSI protocol based two fold serial dilution method; assay type: functional; method in brief: as §1

Row | Compound | inhibition (Saccharomyces cerevisiae) | IC50 [1] | MIC (Staphylococcus aureus [2]) | MIC (Escherichia coli [3]) | MIC (Acinetobacter baumannii) | MIC (Enterococcus faecalis) | MIC (Klebsiella pneumoniae [4]) | MIC (Staphylococcus aureus [5]) | Activity (Klebsiella pneumoniae [6]) | MIC (Pseudomonas aeruginosa [7]) | MIC (Staphylococcus aureus [8]) | MIC (Pseudomonas aeruginosa [9]) | MIC (Escherichia coli [10]) | MIC (Staphylococcus aureus [11]) | MIC (Aspergillus fumigatus) | MIC (Candida albicans [12]) | MIC (Candida albicans [13]) | MIC (Candida parapsilosis) | MIC (Candida tropicalis)
1 | NC(=O)OC[C@H](O)[C@@H](O)[C@H](N)C(=O)N[C@H](C(=O)O)[C@H]1O[C@@H](n2cc(CO)c(=O)[nH]c2=O)[C@H](O)[C@@H]1O [POLYOXIN B] | 81% | 120 µM | – | – | – | – | – | – | – | – | – | – | – | – | – | – | – | – | –
2 | CCn1cc(C(=O)O)c(=O)c2cc(F)c(N3CCNCC3)cc21 [NORFLOXACIN] | – | – | 6 µM (≈ 1.92 µg/mL) | 50 µM (≈ 16 µg/mL) | 25 µM (≈ 7.98 µg/mL) | 13 µM (≈ 4.15 µg/mL) | 13 µM (≈ 4.15 µg/mL) | 3 µM (≈ 0.958 µg/mL) | inactive | 6 µM (≈ 1.92 µg/mL) | 2 µM (≈ 0.639 µg/mL) | 2 µM (≈ 0.639 µg/mL) | 25 µM (≈ 7.98 µg/mL) | 25 µM (≈ 7.98 µg/mL) | – | – | – | – | –
3 | CCn1cc(-c2csc(N)n2)c(=O)c2cc(F)c(N3CCN(CCO)CC3)cc21 | 48.3% | – | 153 µM (≈ 63.9 µg/mL) | 153 µM (≈ 63.9 µg/mL) | 153 µM (≈ 63.9 µg/mL) | 38 µM (≈ 15.9 µg/mL) | 19 µM (≈ 7.93 µg/mL) | 77 µM (≈ 32.1 µg/mL) | – | 77 µM (≈ 32.1 µg/mL) | 153 µM (≈ 63.9 µg/mL) | 38 µM (≈ 15.9 µg/mL) | 153 µM (≈ 63.9 µg/mL) | 153 µM (≈ 63.9 µg/mL) | 153 µM (≈ 63.9 µg/mL) | 153 µM (≈ 63.9 µg/mL) | 153 µM (≈ 63.9 µg/mL) | 77 µM (≈ 32.1 µg/mL) | 153 µM (≈ 63.9 µg/mL)
4 | CCn1cc(-c2csc(N)n2)c(=O)c2cc(F)c(N3CCN(C(C)=O)CC3)cc21 | 71.1% | – | 19 µM (≈ 7.89 µg/mL) | 77 µM (≈ 32 µg/mL) | 39 µM (≈ 16.2 µg/mL) | 39 µM (≈ 16.2 µg/mL) | 39 µM (≈ 16.2 µg/mL) | 39 µM (≈ 16.2 µg/mL) | – | 39 µM (≈ 16.2 µg/mL) | 77 µM (≈ 32 µg/mL) | 10 µM (≈ 4.15 µg/mL) | 39 µM (≈ 16.2 µg/mL) | 77 µM (≈ 32 µg/mL) | 19 µM (≈ 7.89 µg/mL) | 19 µM (≈ 7.89 µg/mL) | 19 µM (≈ 7.89 µg/mL) | 39 µM (≈ 16.2 µg/mL) | 77 µM (≈ 32 µg/mL)
